Results taken from ChEMBL document CHEMBL1150290, “Novel anti-inflammatory agents based on pyridazinone scaffold; design, synthesis and in vivo activity” (Bioorg Med Chem, 2008).

Experiments:
Rattus norvegicus [1] = experiment: Antiinflammatory activity against carrageenan-induced paw edema in sc dosed Albino rat assessed as inhibition of paw edema volume measured 4 hrs after carrageenan challenge; format: functional
Procedure, shortened: (§1)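 Rats randomized into groups of six. Edema induced by subplantar injection of 50 µL 2% carrageenan in 0.9% saline. Compounds in DMSO given sc at 5, 10, 15, 20 and 25 µmol/kg, 1 h before carrageenan; controls got DMSO. Paw volume read by water plethysmometer immediately and 4 h after carrageenan. Protection = (Vc − Vd)/Vc × 100. ED50 taken from dose-response curves at 4 h. Means ± SEM.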

Rattus norvegicus [2] = experiment: Toxicity in Albino rat assessed as gastric-ulcerogenic effect at 30 uM/kg, po twice daily for 3 days; format: organism-based; conditions: in vivo, 72 h, 30 µM/kg per day
Procedure, shortened: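 Male albino rats (100–120 g), six per group, fasted 12 h with water ad libitum. Compounds given orally in two equal doses at 0 and 12 h for three successive days, 30 µM/kg per day; controls received 1% gum acacia orally. Rats killed with diethyl ether 6 h after the last dose and stomachs removed. Lesion severity scored on an arbitrary scale as ulcer index; % ulceration = ulcer-bearing animals/total × 100.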

Rattus norvegicus [3] = experiment: Antiinflammatory activity in sc dosed Albino rat assessed as protection against carrageenan-induced paw edema measured 4 hrs after carrageenan challenge; format: functional; procedure, shortened: as §1
Rattus norvegicus [4] = experiment: Antiinflammatory activity in sc dosed Albino rat assessed as protection against carrageenan-induced paw edema measured 4 hrs after carrageenan challenge relative to indomethacin; format: functional

Structure (SMILES)	ED50 (Rattus norvegicus [1])	Activity (Rattus norvegicus [2])	Activity (Rattus norvegicus [3])	Activity (Rattus norvegicus [4])
CN1N=C(/C=C/c2ccc3c(c2)OCO3)CCC1=O	34.3 µmol/kg	10%	–	–
O=C1CCC(/C=C/c2ccc3c(c2)OCCO3)=NN1	27 µmol/kg	0%	–	–
O=C1CCC(/C=C/c2ccc(-c3ccccc3)cc2)=NN1c1ccccc1	38.6 µmol/kg	10%	–	–
O=C1CCC(CCc2ccc3c(c2)OCCO3)=NN1	17 µmol/kg	0%	61.22%	82.28
O=C1CCC(/C=C/c2ccc(-c3ccccc3)cc2)=NN1	24.6 µmol/kg	10%	–	–
O=C1CCC(/C=C/c2ccc(Oc3ccccc3)cc2)=NN1	28.8 µmol/kg	0%	–	–
CN1N=C(/C=C/c2ccc(-c3ccccc3)cc2)CCC1=O	32.4 µmol/kg	20%	–	–
CN1N=C(CCc2ccc(-c3ccccc3)cc2)CCC1=O	22.3 µmol/kg	0%	–	–
O=C1CCC(CCc2ccc(-c3ccccc3)cc2)=NN1	18.7 µmol/kg	10%	58.16%	78.17
Cc1ccc(-c2cc(C(F)(F)F)nn2-c2ccc(S(N)(=O)=O)cc2)cc1 [CELECOXIB]	16.7 µmol/kg	0%	77.5%	104.23
COc1ccc2c(c1)c(CC(=O)O)c(C)n2C(=O)c1ccc(Cl)cc1 [INDOMETHACIN]	9.7 µmol/kg	100%	74.4%	–
